According to ChEMBL document CHEMBL1137442, “Synthesis and anticonvulsant evaluation of 4-(4-alkoxylphenyl)-3-ethyl-4H-1,2,4-triazoles as open-chain analogues of 7-alkoxyl-4,5-dihydro[1,2,4]triazolo[4,3-a]quinolines” (Bioorg Med Chem, 2007):
Calls of active or inactive are those of the source.

Legend:
Mus musculus [1] = species: Mus musculus; test: Protective index, ratio of TD50 for C57B/6 mouse by rotarod test to ED50 for C57B/6 mouse by MES test; type: functional
Mus musculus [2] = test: Anticonvulsant activity against MES-induced seizure in ip dosed C57B/6 mouse by MES test; type: functional; details: C57B/6, ip
Outline: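 Mice, groups of 10, given a range of intraperitoneal doses until at least three points fell within 10–90% protection. MES was tested 30 min after dosing, with current applied via corneal electrodes for 0.2 s. Protection was defined as abolition of the hind-leg tonic maximal extension.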

[3] = Neurotoxicity in ip dosed C57B/6 mouse after 30 mins by rotarod test; type: toxicity, organism-based; details: in vivo
Outline: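 Mice, groups of 10, given a range of ip doses to define 10–90% minimal neurotoxicity. At 30 min after dosing, each mouse was placed on a 1-in. knurled rod rotating at 6 rpm for 1 min. Neurotoxicity meant failure to keep equilibrium in each of three trials.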

Mus musculus [4] = test: Anticonvulsant activity against strychnine-induced seizure in C57B/6 mouse at 300 mg/kg; type: functional, organism-based; parameters: dose 300 mg/kg
Outline: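 Strychnine chlorhydrate in saline (1.2 mg/mL, 1 mL/kg) was given sc as a 100%-convulsant dose after compound pretreatment, with the compound tested at 300 mg/kg. Mice were housed individually and observed for 30 min, recording seizure onset time, number of tonic seizures and lethality.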

Mus musculus [5] = species: Mus musculus; test: Anticonvulsant activity against 3-mercaptopropionic acid-induced seizure in C57B/6 mouse; type: functional
Outline: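 3-Mercaptopropionic acid 40 mg/kg in saline was injected sc 1 h after test treatment. Convulsion latency and duration, plus lethality latency and percentage, were recorded over 1 h. ED50 was the dose preventing tonic convulsions in 50% of treated animals.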

Mus musculus [6] = species: Mus musculus; test: Anticonvulsant activity against isoniazid-induced seizure in C57B/6 mouse; type: functional
Outline: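 Isoniazid was given ip at 250 mg/kg, a dose set by a dose–percent effect curve to convulse 100% of animals. Test compounds were given beforehand. ED50 was the dose protecting 50% of animals from tonic convulsions.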

Mus musculus [7] = species: Mus musculus; test: Anticonvulsant activity against thiosemicarbazide-induced seizure in C57B/6 mouse; type: functional
Outline: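 Thiosemicarbazide 50 mg/kg ip, a fully convulsant dose, was given 1 h after test treatment. Latency and duration of convulsions, plus lethality latency and percentage, were recorded over 2 h 30 min. ED50 was the dose preventing tonic convulsions in 50% of treated animals.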

Mus musculus [8] = species: Mus musculus; test: Anticonvulsant activity against pentylenetetrazole-induced seizure in C57B/6 mouse; type: functional
Outline: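 Pentylenetetrazole 85 mg/kg sc, a dose giving 100% convulsions, was given 30 min after test treatment. Latency and duration of convulsions, plus latency and percentage of lethality, were recorded over the following 1 h. ED50 was the dose preventing tonic convulsions in 50% of treated animals.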

| Compound | Ratio TD50/ED50 (Mus musculus [1]) | ED50 (Mus musculus [2]) [mg/kg] | TD50 at 0.5 h [3] [mg/kg] | Activity (Mus musculus [4]) | ED50 (Mus musculus [5]) [mg/kg] | ED50 (Mus musculus [6]) [mg/kg] | ED50 (Mus musculus [7]) [mg/kg] | ED50 (Mus musculus [8]) [mg/kg] |
| --- | --- | --- | --- | --- | --- | --- | --- | --- |
| CCc1nncn1-c1ccc(OCc2ccccc2F)cc1 | 2.9 | 21.2 | 61.5 |  |  |  |  |  |
| CCCCCCOc1ccc2c(c1)CCc1nncn1-2 | 2.2 | 13.5 | 30.3 |  |  |  |  |  |
| CCc1nncn1-c1ccc(OCc2c(F)cccc2F)cc1 | 6.9 | 15.8 | 109 |  |  |  |  |  |
| CCOc1ccc(-n2cnnc2CC)cc1 |  | > 100 |  |  |  |  |  |  |
| CCCOc1ccc(-n2cnnc2CC)cc1 |  | > 100 |  |  |  |  |  |  |
| CCCCCCCCOc1ccc(-n2cnnc2CC)cc1 | 9.3 | 8.8 | 82.2 | inactive | 22.8 | 38.1 | 31.7 | 26.4 |
| c1ccc(COc2ccc3c(c2)CCc2nncn2-3)cc1 | 3.5 | 17.3 | 61.4 |  |  |  |  |  |
| CCCCCCCCCCCCOc1ccc(-n2cnnc2CC)cc1 |  | > 100 |  |  |  |  |  |  |
| CCc1nncn1-c1ccc(OCc2ccc(C)cc2)cc1 | 4 | 25.5 | 101 |  |  |  |  |  |
| CCc1nncn1-c1ccc(OCc2ccc(F)cc2)cc1 | 4 | 22.8 | 91.3 |  |  |  |  |  |
| CCCCCCOc1ccc(-n2cnnc2CC)cc1 | 4.7 | 13.2 | 62.1 |  |  |  |  |  |
| Cc1ccc(COc2ccc3c(c2)CCc2nncn2-3)cc1 | 3.2 | 20.5 | 65.8 |  |  |  |  |  |
| Fc1ccc(COc2ccc3c(c2)CCc2nncn2-3)cc1 | 4.6 | 11.8 | 54.5 |  |  |  |  |  |
| CCc1nncn1-c1ccc(OCc2c(Cl)cccc2Cl)cc1 | 8.3 | 15.8 | 132 |  |  |  |  |  |
| CCc1nncn1-c1ccc(OCc2cccc(F)c2)cc1 | 4 | 22.8 | 91.2 |  |  |  |  |  |
| CCc1nncn1-c1ccc(OCc2ccccc2)cc1 | 4.9 | 20.8 | 102 |  |  |  |  |  |
| CCc1nncn1-c1ccc(OCc2ccc(OC)cc2)cc1 | 8.3 | 15.8 | 132 |  |  |  |  |  |
| CCc1nncn1-c1ccc(OCc2ccccc2Cl)cc1 | 5.8 | 13.2 | 76.1 |  |  |  |  |  |
| CCCCCCCOc1ccc(-n2cnnc2CC)cc1 | 5.5 | 8.3 | 45.6 |  |  |  |  |  |
| CCc1nncn1-c1ccc(OCc2ccc(Cl)cc2)cc1 | 10.4 | 19.7 | 137 |  |  |  |  |  |
| CCc1nncn1-c1ccc(OCc2cccc(Cl)c2)cc1 | 4 | 27.4 | 110 |  |  |  |  |  |
| CCCCOc1ccc(-n2cnnc2CC)cc1 |  | > 100 |  |  |  |  |  |  |
| CCc1nncn1-c1ccc(OCc2ccc3c(c2)OCO3)cc1 | 9.4 | 20.1 | 189 |  |  |  |  |  |
